Measurements from article PMC5652008 (EBioMedicine, 2017).
Marks after values point to notes of the source that are not given here. Square brackets hold non-standard residues; d marks the D form. Peptide text beside a SMILES is read from it. * marks the point of attachment. Succinyl(4-O-cholesteryl) = CC(C)CCC[C@@H](C)[C@H]1CC[C@H]2[C@@H]3CC=C4C[C@@H](OC(=O)CCC(=O)*)CC[C@]4(C)[C@H]3CC[C@]12C; Sta = CC(C)C[C@H](N)[C@@H](O)CC(=O)O; Palmitoyl = CCCCCCCCCCCCCCCC(=O)*

Columns and labels:
BACE1 [1] = molecular target: T1, BACE1 (Homo sapiens, UniProt P56817); assay: Cell-based Aβ lowering IC50 assay; settings: for Aβ40 production inhibition in HEK293 APP cells: 16 h / overnight incubation
T1 sequence (P56817 46-501): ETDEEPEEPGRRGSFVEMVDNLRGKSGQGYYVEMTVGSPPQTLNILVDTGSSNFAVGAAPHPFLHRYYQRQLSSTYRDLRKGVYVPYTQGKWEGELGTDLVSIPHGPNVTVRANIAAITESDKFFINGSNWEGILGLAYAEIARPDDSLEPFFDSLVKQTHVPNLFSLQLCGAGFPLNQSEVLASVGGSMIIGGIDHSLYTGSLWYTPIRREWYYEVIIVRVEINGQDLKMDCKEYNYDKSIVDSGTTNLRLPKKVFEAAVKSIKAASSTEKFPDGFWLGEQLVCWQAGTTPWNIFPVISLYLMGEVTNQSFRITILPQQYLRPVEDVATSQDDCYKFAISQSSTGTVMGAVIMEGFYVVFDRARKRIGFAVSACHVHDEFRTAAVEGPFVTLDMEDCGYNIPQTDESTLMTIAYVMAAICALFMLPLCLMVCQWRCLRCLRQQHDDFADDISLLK
Outline: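 Test compounds, free or Brain Shuttle-coupled, added in serial dilutions to HEK293 cells stably expressing wild-type human APP695, grown in Iscove's medium with 10% FBS to ~80% confluency. Construct dilution buffers served as control. Overnight at 37 °C, 5% CO2. Supernatant Aβ40 read by AlphaLISA: acceptor beads 1 h, then streptavidin donor beads 30 min, both at RT; emission at 615 nm. Compared with vehicle-treated cells; mean ± SEM.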

Thermodynamic = format: physicochemical; settings: phosphate buffer
Outline: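 Equilibrium solubility measured in 0.05 M phosphate buffer, pH 6.5.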

BACE1 [2] = molecular target: T1, BACE1; assay: SPR binding assay on immobilized BACE1
Outline: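 SPR at 18 °C in the immobilization buffer. Peptide titrations used 2-fold dilution steps, run either as single-cycle kinetics (5 concentrations) or multi-cycle kinetics (10 concentrations). Two protein surfaces and an activated/deactivated CM5 reference surface were measured in parallel on one sensor.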

[3] = test system: Aβ production in human stem-cell derived neurons; assay: Human neural stem cell-based Aβ40 inhibition assay; settings: 48 h incubation
Outline: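 Neurons differentiated from SB-AD3 human iPSCs (healthy adult donor fibroblasts) via embryoid bodies and dual SMAD inhibition. Doses 0.128–10,000 nM (three independent differentiations) or 0.001024–80 nM (one differentiation), two technical replicates per dose. Vehicle was histidine/NaCl/1.3 mM hydroxypropyl-β-cyclodextrin for peptides and DMSO for small molecules. Aβ40 read by AlphaLISA at 615 nm, compared with vehicle-treated cells; means ± SEM.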

plasma Aβ = assay: Plasma Aβ40 after single i.v. dose in mice; format: in vivo, C57BL/6 J mice; settings: 5 h post dose
Outline: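 Nine-week-old female mice received one i.v. injection of test compound at 0.003–3 mg/kg, with the buffer alone as vehicle control; three animals per group. Under anaesthesia, blood was collected into EDTA tubes, spun 8 min at 1600 × g, and plasma diluted 1:10 in 0.2% diethanolamine before solid-phase extraction.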

[4] = pH 6.5, Solubility pH 6.5, Table 1, phosphate buffer 0.05 M

**Q.** For CC(C)C[C@H](NC(=O)[C@H](CC(N)=O)NC(=O)[C@@H](NC(=O)[C@@H](N)CCC(=O)O)C(C)C)[C@@H](O)CC(=O)N[C@H](C(=O)N[C@@H](C)C(=O)N[C@@H](CCC(=O)O)C(=O)N1CCC[C@@H]1C(=O)N[C@@H](CCCCN)C(N)=O)C(C)C [Pep#2, Glu-Val-Asn-Sta-Val-Ala-Glu-DPro-Lys-NH2] (H-EVN[Sta]VAE[dP]K-NH2; N-terminus assumed), which IC50 (BACE1 [1]) is on record?
**A.** Its IC50 is over 40000 nM.

**Q.** What does the source list for CC(C)CCC[C@@H](C)[C@H]1CC[C@H]2[C@@H]3CC=C4C[C@@H](OC(=O)CCC(=O)NCCCC[C@H](NC(=O)[C@H]5CCCN5C(=O)[C@H](CCC(=O)O)NC(=O)[C@H](C)NC(=O)[C@@H](NC(=O)C[C@H](O)[C@H](CC(C)C)NC(=O)[C@H](CC(N)=O)NC(=O)[C@@H](NC(=O)[C@@H](N)CCC(=O)O)C(C)C)C(C)C)C(N)=O)CC[C@]4(C)[C@H]3CC[C@]12C [Pep#3, Glu-Val-Asn-Sta-Val-Ala-Glu-DPro-Lys(ε-Chol'ester’)-NH2] (H-EVN[Sta]VAE[dP]K(Succinyl(4-O-cholesteryl))-NH2; N-terminus assumed)?
**A.** solubility thermodynamic (Thermodynamic; pH 6.5): > 3000 µg/mL; IC50 (BACE1 [1]): 0.4 nM

**Q.** Which results are given for CCCCCCCCCCCCCCCC(=O)NCCCC[C@H](NC(=O)[C@H]1CCCN1C(=O)[C@H](CCC(=O)O)NC(=O)[C@H](C)NC(=O)[C@@H](NC(=O)C[C@H](O)[C@H](CC(C)C)NC(=O)[C@H](CC(N)=O)NC(=O)[C@@H](NC(=O)[C@@H](N)CCC(=O)O)C(C)C)C(C)C)C(N)=O [Pep#4, Glu-Val-Asn-Sta-Val-Ala-Glu-DPro-Lys(ε-Palmitoyl)-NH2] (H-EVN[Sta]VAE[dP]K(Palmitoyl)-NH2; N-terminus assumed)?
**A.** solubility thermodynamic (Thermodynamic; pH 6.5): < 1 µg/mL; IC50 (BACE1 [1]): 6 nM

**Q.** For CC[C@H](C)[C@H](NC(=O)[C@H](Cc1ccccc1)NC(=O)[C@H](Cc1ccc(O)cc1)NC(=O)[C@@H]1CCCN1C(=O)[C@H](Cc1ccc(O)cc1)NC(C)=O)C(=O)N1CCC[C@H]1C(=O)N[C@@H](CC(C)C)C(N)=O [Pep#5, Ac-Tyr-Pro-Tyr-Phe-Ile-Pro-Leu-NH2], which IC50 (BACE1 [1]) is on record?
**A.** The IC50 was over 40000 nM.

**Q.** Which solubility thermodynamic (Thermodynamic; [4]) does the source give for CC[C@H](C)[C@H](NC(=O)[C@H](Cc1ccccc1)NC(=O)[C@H](Cc1ccc(O)cc1)NC(=O)[C@@H]1CCCN1C(=O)[C@@H](N)Cc1ccc(O)cc1)C(=O)N1CCC[C@H]1C(=O)N[C@@H](CC(C)C)C(=O)NCC(=O)NCC(=O)NCC(=O)N[C@@H](CCC(=O)O)C(=O)N[C@H](C(=O)N[C@@H](CC(N)=O)C(=O)N[C@@H](CC(C)C)[C@@H](O)CC(=O)N[C@H](C(=O)N[C@@H](C)C(=O)N[C@@H](CCC(=O)O)C(=O)N1CCC[C@@H]1C(=O)N[C@@H](CCCCNC(=O)CCC(=O)O[C@H]1CC[C@@]2(C)C(=CC[C@H]3[C@@H]4CC[C@H]([C@H](C)CCCC(C)C)[C@@]4(C)CC[C@@H]32)C1)C(N)=O)C(C)C)C(C)C [Pep#7, Tyr-Pro-Tyr-Phe-Ile-Pro-Leu-Gly-Gly-Gly-Glu-Val-Asn-Sta-Val-Ala-Glu-DPro-Lys(Chol'ester’)-NH2] here?
**A.** Its solubility thermodynamic is under 1 µg/mL.

**Q.** With CC[C@H](C)[C@H](NC(=O)[C@H](Cc1ccccc1)NC(=O)[C@H](Cc1ccc(O)cc1)NC(=O)[C@@H]1CCCN1C(=O)[C@@H](N)Cc1ccc(O)cc1)C(=O)N1CCC[C@H]1C(=O)N[C@H](CCCCN)C(=O)NCC(=O)N[C@H](CCCCN)C(=O)NCC(=O)N[C@@H](CCC(=O)O)C(=O)N[C@H](C(=O)N[C@@H](CC(N)=O)C(=O)N[C@@H](CC(C)C)[C@@H](O)CC(=O)N[C@H](C(=O)N[C@@H](C)C(=O)N[C@@H](CCC(=O)O)C(=O)N1CCC[C@@H]1C(=O)N[C@@H](CCCCNC(=O)CCC(=O)O[C@H]1CC[C@@]2(C)C(=CC[C@H]3[C@@H]4CC[C@H]([C@H](C)CCCC(C)C)[C@@]4(C)CC[C@@H]32)C1)C(N)=O)C(C)C)C(C)C [Pep#9, Tyr-Pro-Tyr-Phe-Ile-Pro-DLys-Gly-DLys-Gly-Glu-Val-Asn-Sta-Val-Ala-Glu-DPro-Lys(Chol'ester’)-NH2] as the molecule, how does the solubility thermodynamic (Thermodynamic; [4]) read?
**A.** Its solubility thermodynamic is over 718 µg/mL.

**Q.** With CC[C@H](C)[C@H](NC(=O)[C@H](Cc1ccccc1)NC(=O)[C@H](Cc1ccc(O)cc1)NC(=O)[C@@H]1CCCN1C(=O)[C@@H](N)Cc1ccc(O)cc1)C(=O)N1CCC[C@H]1C(=O)N[C@@H](C)C(=O)NCC(=O)N[C@H](CCCCN)C(=O)NCC(=O)N[C@@H](CCC(=O)O)C(=O)N[C@H](C(=O)N[C@@H](CC(N)=O)C(=O)N[C@@H](CC(C)C)[C@@H](O)CC(=O)N[C@H](C(=O)N[C@@H](C)C(=O)N[C@@H](CCC(=O)O)C(=O)N1CCC[C@@H]1C(=O)N[C@@H](CCCCNC(=O)CCC(=O)O[C@H]1CC[C@@]2(C)C(=CC[C@H]3[C@@H]4CC[C@H]([C@H](C)CCCC(C)C)[C@@]4(C)CC[C@@H]32)C1)C(N)=O)C(C)C)C(C)C [Pep#10, Tyr-Pro-Tyr-Phe-Ile-Pro-Ala-Gly-DLys-Gly-Glu-Val-Asn-Sta-Val-Ala-Glu-DPro-Lys(Chol'ester’)-NH2] (H-YPYFIPAG[dK]GEVN[Sta]VAE[dP]K(Succinyl(4-O-cholesteryl))-NH2; N-terminus assumed) as the molecule, how does the solubility thermodynamic (Thermodynamic; pH 6.5) read?
**A.** The solubility thermodynamic was over 2450 µg/mL.

**Q.** With CC[C@H](C)[C@H](NC(=O)[C@H](Cc1ccccc1)NC(=O)[C@H](Cc1ccc(O)cc1)NC(=O)[C@@H]1CCCN1C(=O)[C@@H](N)Cc1ccc(O)cc1)C(=O)N1CCC[C@H]1C(=O)N[C@H](CCCCN)C(=O)NCC(=O)N[C@H](CCCCN)C(=O)NCC(=O)N[C@@H](CCC(=O)O)C(=O)N[C@H](C(=O)N[C@@H](CC(N)=O)C(=O)N[C@@H](CC(C)C)[C@@H](O)CC(=O)N[C@H](C(=O)N[C@@H](C)C(=O)N[C@@H](CCC(=O)O)C(=O)N1CCC[C@@H]1C(N)=O)C(C)C)C(C)C [Pep#12, Tyr-Pro-Tyr-Phe-Ile-Pro-DLys-Gly-DLys-Gly-Glu-Val-Asn-Sta-Val-Ala-Glu-DPro-NH2] as the molecule, how does the kon (BACE1 [2]; BACE1 surface, 18 °C, pH 4.5) read?
**A.** The kon was 1.1–1.3·10^5 1/Ms.

**Q.** What about the “Selectivity for BACE1” value (BACE1 [2]; ratio KD(BACE2)/KD(BACE1)) of the same molecule?
**A.** The value was > 15 ^a.

**Q.** Which results are given for CC[C@H](C)[C@H](NC(=O)[C@H](Cc1ccccc1)NC(=O)[C@H](Cc1ccc(O)cc1)NC(=O)[C@@H]1CCCN1C(=O)[C@H](Cc1ccc(O)cc1)NC(=O)CNC(=O)CNC(=O)CN)C(=O)N1CCC[C@H]1C(=O)N[C@H](CCCCN)C(=O)NCC(=O)N[C@H](CCCCN)C(=O)NCC(=O)N[C@@H](CCC(=O)O)C(=O)N[C@H](C(=O)N[C@@H](CC(N)=O)C(=O)N[C@@H](CC(C)C)[C@@H](O)CC(=O)N[C@H](C(=O)N[C@@H](C)C(=O)N[C@@H](CCC(=O)O)C(=O)N1CCC[C@@H]1C(=O)N[C@@H](CCCCNC(=O)CCC(=O)O[C@H]1CC[C@@]2(C)C(=CC[C@H]3[C@@H]4CC[C@H]([C@H](C)CCCC(C)C)[C@@]4(C)CC[C@@H]32)C1)C(N)=O)C(C)C)C(C)C [Pep#14, Gly-Gly-Gly-Tyr-Pro-Tyr-Phe-Ile-Pro-DLys-Gly-DLys-Gly-Glu-Val-Asn-Sta-Val-Ala-Glu-DPro-Lys(Chol'ester’)-NH2] (H-GGGYPYFIP[dK]G[dK]GEVN[Sta]VAE[dP]K(Succinyl(4-O-cholesteryl))-NH2; N-terminus assumed)?
**A.** Aβ production inhibition in human stem-cell derived neurons [3]: able to reduce the Aβ production; Aβ40 production inhibition in HEK293 APP cells (BACE1 [1]): blocked production of Aβ40; Plasma Aβ40 inhibition (plasma Aβ; 0.003-3 mg/kg i.v., uncoupled peptides): Dose-dependent inhibition; Plasma Aβ level reduction (plasma Aβ; 3 mg/kg i.v., uncoupled peptide): 51%

**Q.** With CC[C@H](C)[C@H](NC(=O)[C@H](Cc1ccccc1)NC(=O)[C@H](Cc1ccc(O)cc1)NC(=O)[C@@H]1CCCN1C(=O)[C@H](Cc1ccc(O)cc1)NC(=O)CNC(=O)CNC(=O)CN)C(=O)N1CCC[C@H]1C(=O)N[C@H](CCCCN)C(=O)NCC(=O)N[C@H](CCCCN)C(=O)NCC(=O)N[C@@H](CCC(=O)O)C(=O)N[C@H](C(=O)N[C@@H](CC(N)=O)C(=O)N[C@@H](CC(C)C)[C@@H](O)CC(=O)N[C@H](C(=O)N[C@@H](C)C(=O)N[C@@H](CCC(=O)O)C(=O)N1CCC[C@@H]1C(N)=O)C(C)C)C(C)C [Pep#16, Gly-Gly-Gly-Tyr-Pro-Tyr-Phe-Ile-Pro-DLys-Gly-DLys-Gly-Glu-Val-Asn-Sta-Val-Ala-Glu-DPro-NH2] (H-GGGYPYFIP[dK]G[dK]GEVN[Sta]VAE[dP]-NH2; N-terminus assumed) as the molecule, how does the “Aβ production inhibition in human stem-cell derived neurons” value [3] read?
**A.** The value was “able to reduce the Aβ production”.

**Q.** What about the “Aβ40 production inhibition in HEK293 APP cells” value (BACE1 [1]) of the same molecule?
**A.** The value was “blocked production of Aβ40”.

**Q.** With “Ac-YPYFLPISAK-NH2 [Pep#6, Ac-Tyr-Pro-Tyr-Phe-Leu-Pro-Ile-Ser-Ala-Lys-NH2, reference compound]” as the molecule, how does the IC50 (BACE1 [1]) read?
**A.** Its IC50 is over 40000 nM.
